SMILES strings stand for the structures. Calls of active or inactive are those of the source. The rule behind the calls is not given here.

One may read the IC50 as the concentration that inhibits the measured activity by half.

In assay [1] the target is T1, L-lactate dehydrogenase A chain (Homo sapiens, UniProt P00338). Description: Inhibition of GS[HiBiT]GS-tagged LDHA (unknown origin) expressed in HEK-293T cells measured after 1 hr by […]. In kind it is cell-based. A digest of the protocol: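 HEK293T cells were transiently transfected for 24 h with CMV-driven LDHA carrying a C-terminal GS[HiBiT]GS tag, then reseeded at 2500 cells/well in DPBS with Ca/Mg and 1 g/L glucose. […] Cells were lysed with NP40, and 11S (100 nM final) plus furimazine was added.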
In general terms: With HiBiT, luminescence reflects the tagged protein that the partner subunit can reach.

The next assay concerns A673. Description: Cytotoxicity against human A673 cells assessed as reduction in cell viability after 48 hrs by CellTiter-Glo assay. The assay is classed as functional, cell-based. Conditions: A673, 48 h. For orientation: ATP-based viability assays read luminescence as a measure of living cells.
The target of assay [2] is T1, L-lactate dehydrogenase A chain. Kind of assay: Inhibition of recombinant human LDHA using sodium pyruvate as substrate preincubated for 5 mins followed by diaphorase/resazurin addition and measured after 20 mins by fluorescence based assay. (Alamar Blue is a resazurin reagent that responds to reducing activity.)
The target is the same in assay [3]. Kind of assay: Inhibition of LDHA in human MIA PaCa-2 cells assessed as decrease in lactate production incubated for 2 hrs by lactate oxidase-coupled fluorescence based assay. In kind it is cell-based.
Assay [4] shares this target. Kind of assay: Inhibition of LDHA in human A673 cells assessed as decrease in lactate production incubated for 2 hrs by lactate oxidase-coupled fluorescence based assay. In kind it is cell-based.
The target of assay [5] is L-lactate dehydrogenase B chain (Homo sapiens) (UniProt P07195). Kind of assay: Inhibition of recombinant human LDHB using sodium pyruvate as substrate preincubated for 5 mins followed by diaphorase/resazurin addition and measured after 20 mins by fluorescence based assay.
Sequence of L-lactate dehydrogenase B chain (Homo sapiens) (P07195 2-334 limits assumed): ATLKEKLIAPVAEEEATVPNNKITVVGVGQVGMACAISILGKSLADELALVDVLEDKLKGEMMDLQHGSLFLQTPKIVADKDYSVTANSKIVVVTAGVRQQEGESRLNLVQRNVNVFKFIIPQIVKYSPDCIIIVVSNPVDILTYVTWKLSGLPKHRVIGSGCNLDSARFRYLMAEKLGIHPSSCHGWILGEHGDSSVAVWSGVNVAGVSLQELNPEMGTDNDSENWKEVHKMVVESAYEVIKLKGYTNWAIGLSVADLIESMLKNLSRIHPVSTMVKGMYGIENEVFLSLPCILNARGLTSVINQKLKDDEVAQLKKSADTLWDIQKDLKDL
Another assay deals with MIA PaCa-2. Kind of assay: Cytotoxicity against human MIA PaCa-2 cells assessed as reduction in cell viability after 48 hrs by CellTiter-Glo assay. The assay is classed as functional, cell-based. Conditions: MIA PaCa-2, 48 h.
For another assay, the species on record is Sus scrofa. Description: Inhibition of porcine heart MDH using malic acid as substrate preincubated for 10 mins followed by substrate addition and measured after 5 mins by resazurin based fluorescence based assay. The note with it: time 15.0 min.

Consider `CC(C)(C)/C=C/c1cc(-c2nn(-c3nc(C(=O)O)cs3)c(CC3CC3)c2Cc2ccc(S(N)(=O)=O)c(F)c2)ccc1F`, for which the IC50 in assay [1] turned out to be 112 nM; in the assay on A673 it was 2260 nM; in assay [2], 59 nM; in assay [3] it was 255 nM; in assay [4], 361 nM; in the assay with MIA PaCa-2, 1900 nM. In addition, the inhibition result in assay [5] is “Active”. For the same compound, the inhibition result in the assay filed under Sus scrofa is “inactive”.
For `NS(=O)(=O)c1ccc(Cc2c(-c3cccc(C#Cc4ccc(C(F)(F)F)s4)c3)nn(-c3nc(C(=O)O)cs3)c2CC2CC2)cc1F`, the IC50 in assay [1] was determined as 113 nM; with A673 it was 833 nM; in assay [2], 434 nM; in assay [3], 337 nM; in assay [4], 485 nM; in the assay on MIA PaCa-2 it was 803 nM. In addition, in assay [5], the inhibition result was “Active”. The inhibition result in the assay listed under Sus scrofa was “inactive”.
As to `CC(C)c1ccc(C#Cc2cccc(-c3nn(-c4nc(C(=O)O)cs4)c(CC4CC4)c3Cc3ccc(S(N)(=O)=O)c(F)c3)c2)s1`, the IC50 in assay [1] stood at 179 nM; with A673, 528 nM; in assay [2], 385 nM; in assay [3], 203 nM; in assay [4], 296 nM; in the assay with MIA PaCa-2, 590 nM. The inhibition result in assay [5] is “Active”. Besides, in the assay filed under Sus scrofa, the inhibition result was “inactive”.
`CCC#Cc1cc(-c2nn(-c3nc(C(=O)O)cs3)c(CC3CC3)c2Cc2ccc(S(N)(=O)=O)c(F)c2)ccc1F`: the IC50 in assay [1] worked out at 112 nM; with A673 it was 716 nM; in assay [2], 14 nM; in assay [3], 470 nM; in assay [4], 487 nM; with MIA PaCa-2, 662 nM. The inhibition result in assay [5] is “Active”. Moreover, the inhibition result in the assay listed under Sus scrofa is “inactive”.
With `NS(=O)(=O)c1ccc(Cc2c(-c3cccc(C#CC4CCCC4)c3)nn(-c3nc(C(=O)O)cs3)c2CC2CC2)cc1F`, the IC50 in assay [1] turned out to be 89 nM; in the assay with A673 it was 419 nM; in assay [2], 47 nM; in assay [3], 281 nM; in assay [4], 298 nM; in the assay on MIA PaCa-2, 377 nM. For the same compound, the inhibition entry in assay [5] is “Active”. The inhibition entry in the assay listed under Sus scrofa was “inactive”.
`NS(=O)(=O)c1ccc(Cc2c(-c3ccc(F)c(C#CC4CCOC4)c3)nn(-c3nc(C(=O)O)cs3)c2CC2CC2)cc1F` (configuration not stated): the IC50 was 89 nM in assay [1]; 973 nM with A673; 7 nM in assay [2]; 831 nM in assay [3]; 1270 nM in assay [4] (a673). Besides, the inhibition entry in assay [5] was “Active”. The inhibition result in the assay filed under Sus scrofa was “inactive”.
`NS(=O)(=O)c1ccc(Cc2c(-c3ccc(F)c(-c4ccccc4)c3)nn(-c3nc(C(=O)O)cs3)c2CC2CC2)cc1`: the IC50 stood at 401 nM in assay [1]; 2650 nM in the assay with A673; 23 nM in assay [2]; 1220 nM in assay [3]; 835 nM in assay [4]; 8450 nM in the assay with MIA PaCa-2. Besides, the inhibition result in assay [5] is “Active”. Besides, the inhibition entry in the assay listed under Sus scrofa was “inactive”.
With `NS(=O)(=O)c1ccc(Cc2c(-c3cccc(-c4ccccc4)c3)nn(-c3nc(C(=O)O)cs3)c2CCC2CC2)cc1`, the IC50 in assay [1] came out at 727 nM; in the assay on A673, 1960 nM; in assay [2] it was 36 nM; in assay [3], 804 nM; in assay [4] it was 509 nM; in the assay on MIA PaCa-2 it was 6200 nM. For the same compound, the inhibition entry in assay [5] is “Active”. Besides, the inhibition result in the assay listed under Sus scrofa is “inactive”.
Regarding `Cc1nc(C#Cc2cccc(-c3nn(-c4nc(C(=O)O)cs4)c(CC4CC4)c3Cc3ccc(S(N)(=O)=O)c(F)c3)c2)cs1`, the half-maximal inhibitory concentration (IC50) in assay [1] came to 101 nM; in the assay with A673, 347 nM; in assay [2], 13 nM; in assay [3] (mia paca-2), 1180 nM; in assay [4] (a673), 1170 nM; in the assay with MIA PaCa-2, 471 nM. Besides, the inhibition entry in assay [5] is “Active”. Besides, the inhibition entry in the assay listed under Sus scrofa was “inactive”.
Take `NS(=O)(=O)c1ccc(Cc2c(-c3ccc(F)c(C#CC4CCNCC4)c3)nn(-c3nc(C(=O)O)cs3)c2CC2CC2)cc1F`: the IC50 is 2580 nM in assay [1]; 15 nM in assay [2]; 8910 nM in assay [3]; 12200 nM in assay [4]; 17300 nM in the assay with MIA PaCa-2. Besides, the inhibition result in assay [5] is “Active”. Moreover, the inhibition result in the assay filed under Sus scrofa was “inactive”.
`Cc1nc(C#Cc2cccc(-c3nn(-c4nc(C(=O)O)cs4)c(CCC4CC4)c3Cc3ccc(S(N)(=O)=O)c(F)c3)c2)cs1`: the IC50 in assay [1] was 90 nM; with A673, 219 nM; in assay [2] it was 24 nM; in assay [3], 253 nM; in assay [4] it was 300 nM; in the assay on MIA PaCa-2, 219 nM. Also, in assay [5], the inhibition result was “Active”. For the same compound, in the assay filed under Sus scrofa, the inhibition result is “inactive”.
Regarding `NS(=O)(=O)c1ccc(Cc2c(-c3cccc(-c4ccccc4)c3)nn(-c3nc(C(=O)O)cs3)c2CC2CC2)c(F)c1`, the IC50 with A673 worked out at 11500 nM; in assay [2], 229 nM; in assay [3], 6460 nM; in assay [4], 4460 nM; in the assay with MIA PaCa-2 it was 5750 nM. Further, the inhibition entry in assay [5] is “Active”. The inhibition result in the assay filed under Sus scrofa is “inactive”.
`NS(=O)(=O)c1ccc(Cc2c(-c3cccc(C#Cc4ccc(C5CCC5)s4)c3)nn(-c3nc(C(=O)O)cs3)c2CCC2CC2)cc1F`: the IC50 amounted to 299 nM in assay [1]; 571 nM in the assay on A673; 636 nM in assay [2]; 379 nM in assay [3]; 572 nM in assay [4]. For the same compound, in assay [5], the inhibition result is “Active”. The inhibition result in the assay listed under Sus scrofa was “inactive”.
On to `NS(=O)(=O)c1ccc(Cc2c(-c3cccc(C#Cc4ccc(C5CC5)s4)c3)nn(-c3nc(C(=O)O)cs3)c2CCC2CC2)cc1F`, for which the IC50 in assay [1] was determined as 189 nM; in assay [2], 306 nM; in assay [3], 387 nM; in assay [4], 434 nM; with MIA PaCa-2, 265 nM. Moreover, the inhibition result in assay [5] is “Active”. In addition, the inhibition entry in the assay listed under Sus scrofa is “inactive”.
In the case of `NS(=O)(=O)c1ccc(Cc2c(-c3cccc(C#Cc4ccc(C5CCC5)s4)c3)nn(-c3nc(C(=O)O)cs3)c2CC2CC2)cc1F`, the IC50 in assay [1] turned out to be 270 nM; in assay [2], 169 nM; in assay [3], 491 nM; in assay [4] it was 333 nM; in the assay with MIA PaCa-2, 905 nM. Moreover, in assay [5], the inhibition result was “Active”. The inhibition entry in the assay filed under Sus scrofa was “inactive”.
As for `CC#Cc1cccc(-c2nn(-c3nc(C(=O)O)cs3)c(CC3CC3)c2Cc2ccc(S(N)(=O)=O)c(F)c2)c1`, the IC50 worked out at 150 nM in assay [1]; 9 nM in assay [2]; 525 nM in assay [3]; 713 nM in assay [4]; 619 nM in the assay on MIA PaCa-2. In addition, the inhibition result in assay [5] was “Active”. Also, the inhibition entry in the assay filed under Sus scrofa was “inactive”.
On to `NS(=O)(=O)c1ccc(Cc2c(-c3ccc(F)c(C#CCN4CCCC4)c3)nn(-c3nc(C(=O)O)cs3)c2CC2CC2)cc1F`, for which the IC50 in assay [1] came to 267 nM; in assay [2], 8 nM; in assay [3] it was 1010 nM; in assay [4], 1090 nM. In addition, the inhibition result in assay [5] is “Active”. Also, the inhibition result in the assay listed under Sus scrofa is “inactive”.
Take `Cc1ccsc1C#Cc1cccc(-c2nn(-c3nc(C(=O)O)cs3)c(CC3CC3)c2Cc2ccc(S(N)(=O)=O)c(F)c2)c1`: the IC50 was found to be 119 nM in assay [1]; 101 nM in assay [2]; 417 nM in assay [3]; 390 nM in assay [4]; 452 nM in the assay with MIA PaCa-2. In assay [5], the inhibition result is “Active”. Further, the inhibition result in the assay listed under Sus scrofa is “inactive”.
On to `NS(=O)(=O)c1ccc(Cc2c(-c3ccc(F)c(C#CCN4CCOCC4)c3)nn(-c3nc(C(=O)O)cs3)c2CC2CC2)cc1F`, for which the IC50 in assay [1] stood at 5050 nM; with A673 it was 5830 nM; in assay [2], 107 nM; in assay [3] it was 18900 nM; in assay [4] it was 15300 nM. For the same compound, in assay [5], the inhibition result is “Active”. In addition, in the assay filed under Sus scrofa, the inhibition entry was “inactive”.
Take `Cn1cncc1C#Cc1cc(-c2nn(-c3nc(C(=O)O)cs3)c(CC3CC3)c2Cc2ccc(S(N)(=O)=O)c(F)c2)ccc1F`: the IC50 in assay [1] came out at 299 nM; in assay [2] it was 8 nM; in assay [3], 1070 nM; in assay [4], 1600 nM; in the assay with MIA PaCa-2, 1390 nM. Besides, the inhibition result in assay [5] is “Active”. Also, the inhibition result in the assay listed under Sus scrofa is “inactive”.
As to `Cc1cnc(C#Cc2cccc(-c3nn(-c4nc(C(=O)O)cs4)c(CC4CC4)c3Cc3ccc(S(N)(=O)=O)c(F)c3)c2)o1`, the IC50 in assay [1] worked out at 119 nM; in assay [2], 12 nM; in assay [3] it was 450 nM; in assay [4] it was 525 nM; in the assay with MIA PaCa-2, 671 nM. Besides, the inhibition entry in assay [5] is “Active”. For the same compound, the inhibition entry in the assay filed under Sus scrofa is “inactive”.
With `CC(C)(C)c1ccc(C#Cc2cc(-c3nn(-c4nc(C(=O)O)cs4)c(CC4CC4)c3Cc3ccc(S(N)(=O)=O)c(F)c3)ccc2F)s1`, the concentration for half-maximal inhibition (IC50) in assay [1] stood at 10600 nM; in assay [2], 713 nM; in assay [3], 507 nM; in assay [4], 529 nM; in the assay with MIA PaCa-2, 665 nM. Besides, the inhibition result in assay [5] was “Active”. In addition, in the assay filed under Sus scrofa, the inhibition result is “inactive”.

The record behind these values is ChEMBL document CHEMBL4665801, “Pyrazole-Based Lactate Dehydrogenase Inhibitors with Optimized Cell Activity and Pharmacokinetic Properties” (J Med Chem, 2020).
